Here are results for eleven molecules from ChEMBL document CHEMBL4014301, “Design, synthesis and evaluation of 4-substituted anthra[2,1-c][1,2,5]thiadiazole-6,11-dione derivatives as novel non-camptothecin topoisomerase I inhibitors” (Bioorg Med Chem Lett, 2017).

The subject of one data set is A549. The data set can be described thus: Antiproliferative activity against human A549 cells after 72 hrs by MTT assay. Type of data set: functional, cell-based.
Data set [1] concerns HCT-116. The data set can be described thus: Antiproliferative activity against human HCT116 cells after 72 hrs by MTT assay. Type of data set: functional, cell-based.
The test system of a further data set is ZR-75-30. The data set can be described thus: Antiproliferative activity against human ZR-7530 cells after 72 hrs by MTT assay. The format is functional, cell-based.
Data set [2] deals with T1, DNA topoisomerase 1 (Homo sapiens) (UniProt P11387).
T1 sequence (whole entry): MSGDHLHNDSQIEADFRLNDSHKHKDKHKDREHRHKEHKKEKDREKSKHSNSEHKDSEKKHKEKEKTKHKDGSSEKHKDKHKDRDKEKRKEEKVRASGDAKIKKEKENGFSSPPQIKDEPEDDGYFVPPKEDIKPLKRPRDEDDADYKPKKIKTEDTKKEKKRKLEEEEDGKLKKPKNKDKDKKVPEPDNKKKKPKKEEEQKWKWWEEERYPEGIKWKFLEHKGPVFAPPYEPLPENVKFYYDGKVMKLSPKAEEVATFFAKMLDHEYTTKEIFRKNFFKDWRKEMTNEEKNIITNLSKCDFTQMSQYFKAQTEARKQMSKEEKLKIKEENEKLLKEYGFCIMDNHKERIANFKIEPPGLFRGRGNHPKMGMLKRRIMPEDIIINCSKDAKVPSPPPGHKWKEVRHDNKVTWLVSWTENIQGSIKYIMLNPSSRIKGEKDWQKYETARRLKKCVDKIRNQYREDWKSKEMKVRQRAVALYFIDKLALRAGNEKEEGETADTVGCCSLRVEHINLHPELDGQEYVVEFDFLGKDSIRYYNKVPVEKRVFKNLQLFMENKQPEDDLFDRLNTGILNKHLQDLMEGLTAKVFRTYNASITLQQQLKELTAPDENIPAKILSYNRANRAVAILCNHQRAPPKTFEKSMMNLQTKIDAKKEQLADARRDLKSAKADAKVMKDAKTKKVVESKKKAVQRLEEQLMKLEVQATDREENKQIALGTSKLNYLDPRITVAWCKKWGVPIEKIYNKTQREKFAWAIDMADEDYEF
The data set can be described thus: Inhibition of DNA topoisomerase 1 (unknown origin) assessed as reduction in supercoiled pBR322 plasmid DNA relaxation at 100 uM after 15 mins by ethidium bromide staining based agarose gel electrophoresis. Put shortly:
(§1)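 Supercoiled pBR322 plasmid incubated with Top1, with or without compound at 1, 10 and 100 µM. Relaxation inhibition read from agarose gel bands.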

Data set [3] addresses T1, DNA topoisomerase 1 (Homo sapiens). The data set can be described thus: Inhibition of DNA topoisomerase-1 (unknown origin) mediated DNA relaxation assessed as DNA intercalation at 100 uM using supercoiled pBR322 plasmid DNA as substrate after 60 mins by ethidium bromide staining based agarose gel electrophoresis. Put shortly: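 Unwinding assay with excess Top1 acting on supercoiled pBR322 in the presence of compound at 100 µM. Ethidium bromide at 1 µg/mL used as intercalator reference. Compound removed by phenol extraction after relaxation. Nicked, relaxed and supercoiled forms resolved on gel.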

A short description of data set [4]: Solubility of the compound. Type of data set: physicochemical.
The subject of data set [5] is HCT-116. The data set can be described thus: Cell cycle arrest in human HCT116 cells assessed as accumulation at G2 phase at 5 uM after 12 hrs by propidium iodide staining-based flow cytometry (reference value: 19%). Type of data set: functional.
Data set [6] concerns HCT-116. The data set can be described thus: Cell cycle arrest in human HCT116 cells assessed as accumulation at G2 phase at 5 uM after 36 hrs by propidium iodide staining-based flow cytometry (reference value: 21%). The format is functional.
In data set [7] the target is T1, DNA topoisomerase 1 (Homo sapiens). The data set can be described thus: Inhibition of DNA topoisomerase 1 (unknown origin) assessed as reduction in supercoiled pBR322 plasmid DNA relaxation after 15 mins by ethidium bromide staining based agarose gel electrophoresis. Put shortly: as §1
For data set [8] the target is unchanged. The data set can be described thus: Inhibition of DNA topoisomerase 1 (unknown origin) assessed as reduction in supercoiled pBR322 plasmid DNA relaxation at 1 uM after 15 mins by ethidium bromide staining based agarose gel electrophoresis. Put shortly: as §1
Data set [9] shares this target. The data set can be described thus: Inhibition of DNA topoisomerase-1 (unknown origin) mediated DNA relaxation assessed as DNA intercalation at 1 ug/ml using supercoiled pBR322 plasmid DNA as substrate after 60 mins by ethidium bromide staining based agarose gel electrophoresis. In outline: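 Top1 unwinding assay for DNA intercalation: supercoiled pBR322 plasmid treated with excess Top1 in presence of compounds (100 µM), with ethidium bromide (1 µg/mL) as intercalator control; compounds removed by phenol extraction after relaxation. Nicked, relaxed and supercoiled DNA forms resolved on gel.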

Structures are written as SMILES. In brackets after ≈: the same amount, converted by molar mass. Activity calls are given as the source filed them. The rule behind the calls is not given here.

As for `O=C1c2ccccc2C(=O)c2c1cc(S(=O)(=O)c1cccs1)c1nsnc21`, the concentration for half-maximal inhibition (IC50) is over 100 µM in the data set on A549 (Homo sapiens, A549, 72 h); 1.5 µM with HCT-116 [1] (Homo sapiens, HCT-116, 72 h); 24 µM in the data set on ZR-75-30 (Homo sapiens, ZR-75-30, 72 h). Further, in [2], the inhibition entry is “Active”. Moreover, the inhibition result in data set [3] is “inactive”.

As for `CC(=O)N1CCN(c2cc3c(c4nsnc24)C(=O)c2ccccc2C3=O)CC1`, the IC50 was 17 µM with A549 (Homo sapiens, A549, 72 h); 0.52 µM with HCT-116 [1] (Homo sapiens, HCT-116, 72 h); 0.42 µM in the data set with ZR-75-30 (Homo sapiens, ZR-75-30, 72 h). Besides, the inhibition result in data set [2], in data set [3] and in data set [8] was “Active” throughout. For the same molecule, the solubility in data set [4] worked out at 7.98 µg/mL (≈ 20.3 µM). For the same molecule, the figures for the Activity in the data set on HCT-116 [5] and in the data set on HCT-116 [6] were 34% and 56%, respectively. The inhibition entry in [7] is “Dose-dependent effect”.

For `CC[n+]1c(-c2ccccc2)c2cc(N)ccc2c2ccc(N)cc21`, in [9], the inhibition entry was “Active”.

Turning to `O=C1c2ccccc2C(=O)c2c1cc(SCc1ccccc1Cl)c1nsnc21`, the IC50 was over 100 µM in the data set with A549 (Homo sapiens, A549, 72 h); over 100 µM in the data set on HCT-116 [1] (Homo sapiens, HCT-116, 72 h); over 100 µM in the data set with ZR-75-30 (Homo sapiens, ZR-75-30, 72 h). In addition, the inhibition result in data set [2] was “Active”.

As for `CN1CCN(c2cc3c(c4nsnc24)C(=O)c2ccccc2C3=O)CC1`, the IC50 in the data set on A549 (Homo sapiens, A549, 72 h) was found to be 14 µM; with HCT-116 [1] (Homo sapiens, HCT-116, 72 h) it was 3.3 µM; in the data set with ZR-75-30 (Homo sapiens, ZR-75-30, 72 h), 2.7 µM. Besides, the inhibition result in data set [2] is “Active”.

As to `O=C1c2ccccc2C(=O)c2c1cc(Sc1ccc3ccccc3c1)c1nsnc21`, the IC50 was over 100 µM in the data set on A549 (Homo sapiens, A549, 72 h); over 100 µM with HCT-116 [1] (Homo sapiens, HCT-116, 72 h); over 100 µM with ZR-75-30 (Homo sapiens, ZR-75-30, 72 h). The inhibition entry in data set [2] was “Active”.

For `CC(C)Nc1cc2c(c3nsnc13)C(=O)c1ccccc1C2=O`, the 50% inhibitory concentration (IC50) in the data set with A549 (Homo sapiens, A549, 72 h) stood at 6.7 µM; with HCT-116 [1] (Homo sapiens, HCT-116, 72 h) it was 7 µM; with ZR-75-30 (Homo sapiens, ZR-75-30, 72 h) it was 3 µM. The inhibition result in data set [2] was “Active”.

As to `CC(C)CNc1cc2c(c3nsnc13)C(=O)c1ccccc1C2=O`, the IC50 with A549 (a549) was over 100 µM; in the data set on HCT-116 [1] (hct-116), 6.3 µM; with ZR-75-30 (zr-75-30), 3.1 µM. Besides, the inhibition entry in [2] is “Active”.

With `O=C1c2ccccc2C(=O)c2c1cc(S(=O)(=O)c1ccc3ccccc3c1)c1nsnc21`, the IC50 in the data set on A549 (Homo sapiens, A549, 72 h) is over 100 µM; with HCT-116 [1] (Homo sapiens, HCT-116, 72 h), 6.7 µM; with ZR-75-30 (Homo sapiens, ZR-75-30, 72 h), 23 µM. Moreover, the inhibition entry in data set [2] was “Active”.

`O=C1c2ccccc2C(=O)c2c1cc(Sc1cccs1)c1nsnc21`: the IC50 with A549 (Homo sapiens, A549, 72 h) is over 100 µM; with HCT-116 [1] (Homo sapiens, HCT-116, 72 h) it was over 100 µM; in the data set with ZR-75-30 (Homo sapiens, ZR-75-30, 72 h) it was over 100 µM. Further, in data set [2], the inhibition result was “Active”. For the same molecule, the inhibition entry in data set [3] was “inactive”.

In the case of `Cc1ccc(S(=O)(=O)c2cc3c(c4nsnc24)C(=O)c2ccccc2C3=O)cc1`, the IC50 in the data set on A549 (Homo sapiens, A549, 72 h) turned out to be 50 µM; in the data set with HCT-116 [1] (Homo sapiens, HCT-116, 72 h), 84 µM; in the data set with ZR-75-30 (Homo sapiens, ZR-75-30, 72 h) it was 90 µM. Also, the solubility in data set [4] amounted to 0.14 µg/mL (≈ 0.333 µM).
